The target in series [1] is T1, PRMT5/MEP50 complex (Homo sapiens, UniProt O14744). The experiment in a line: Binding affinity to PRMT5/MEP50 (unknown origin) assessed as inhibition constant by FITC- Competitive binding assay. Type of series: protein-complex assay. The procedure, abridged:
(§1)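 Competitive FP: 1 nM FITC-labeled tracer peptide with PRMT5-MEP50 (194 nM with tracer 50; 600 nM with tracer 21); unlabeled peptide titrated as two-fold dilutions in 50 mM HEPES, 250 mM NaCl, 1 mM TCEP, 0.01% Tween 20, pH 8.0; room temperature up to 1 h 45 min; read 485/535 nm; triplicate.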

A short description of series [2]: Stability in human U2OS cells assessed as half life incubated upto 24 hrs by HPLC analysis. Type of series: ADME, cell-based. As to conditions: U2OS cell lysate.
In series [3] the target is T1, PRMT5/MEP50 complex. The experiment in a line: Inhibition of PRMT5/MEP50 (unknown origin) incubated for 1 to 2 hrs in presence of tracer 21 by competitive fluorescence polarization assay. Type of series: protein-complex assay. The procedure, abridged: as §1
For orientation: In fluorescence polarisation assays a small probe gives low polarisation when free and higher when bound to something large.

The target of series [4] is T1, PRMT5/MEP50 complex. The experiment in a line: Inhibition of PRMT5/MEP50 (unknown origin) incubated for 1 to 2 hrs in presence of tracer 50 by competitive fluorescence polarization assay. Type of series: protein-complex assay. The procedure, abridged: as §1
The test system of series [5] is Flp-In-T-REx-293. The experiment in a line: Inhibition of PRMT5/RioK1 protein-protein interaction in human Flp-In-T-REx-293 cells over-expressed with GFP-PRMT5 at 50 uM incubated for 2 hrs by immunoprecipitation assay. The class given is cell-based. Put shortly: (§2)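 S100 extracts from induced Flp-In T-REx 293 cells expressing GFP-tagged proteins were treated with peptide at 50 µM (or DMSO) for 1 h at room temperature. GFP-Trap beads were then added for 2 h at 4 °C and washed. Co-purified PRMT5, MEP50, RioK1 and pICln were detected by immunoblot with fluorescent secondary antibodies.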

A short description of series [6]: Inhibition of full length human ICLN/PRMT5 (unknown origin) protein-protein interaction by fluorescence polarization assay.
Series [7] deals with Flp-In-T-REx-293. The experiment in a line: Inhibition of PRMT5/RioK1 protein-protein interaction in human Flp-In-T-REx-293 cells over-expressed with GFP-RioK1 at 50 uM incubated for 2 hrs by immunoprecipitation assay. Type of series: cell-based. Put shortly:
as §2

Series [8] concerns the target PRMT5/MEP50 complex (Homo sapiens, UniProt O14744+Q9BQA1). The experiment in a line: Binding affinity to PRMT5/MEP50 (unknown origin) assessed as dissociation constant by FITC- Competitive binding assay. Type of series: protein-complex assay.

Activity calls are given as the source filed them. The calls are words filed in the database; no cut-off is given here. Numbered stars: 1 amine (or outer) side, 2 acyl side, 3 side chain; on linkers, the order of the positions; unused ones are H or OH. Bridge positions count the residues as written; N and C are the ends. Square brackets hold non-standard residues; d marks the D form. Peptide text beside a SMILES is read from it. * marks the point of attachment. FITC = O=C1OC2(c3ccc(O)cc3Oc3cc(O)ccc32)c2ccc(NC(=S)*)cc21; Hag = O=C([C@H](CCC=[*:3])N[*:1])[*:2]; dAllylGly = C=CC[C@@H](N)C(=O)O

T1 sequence (O14744 whole entry): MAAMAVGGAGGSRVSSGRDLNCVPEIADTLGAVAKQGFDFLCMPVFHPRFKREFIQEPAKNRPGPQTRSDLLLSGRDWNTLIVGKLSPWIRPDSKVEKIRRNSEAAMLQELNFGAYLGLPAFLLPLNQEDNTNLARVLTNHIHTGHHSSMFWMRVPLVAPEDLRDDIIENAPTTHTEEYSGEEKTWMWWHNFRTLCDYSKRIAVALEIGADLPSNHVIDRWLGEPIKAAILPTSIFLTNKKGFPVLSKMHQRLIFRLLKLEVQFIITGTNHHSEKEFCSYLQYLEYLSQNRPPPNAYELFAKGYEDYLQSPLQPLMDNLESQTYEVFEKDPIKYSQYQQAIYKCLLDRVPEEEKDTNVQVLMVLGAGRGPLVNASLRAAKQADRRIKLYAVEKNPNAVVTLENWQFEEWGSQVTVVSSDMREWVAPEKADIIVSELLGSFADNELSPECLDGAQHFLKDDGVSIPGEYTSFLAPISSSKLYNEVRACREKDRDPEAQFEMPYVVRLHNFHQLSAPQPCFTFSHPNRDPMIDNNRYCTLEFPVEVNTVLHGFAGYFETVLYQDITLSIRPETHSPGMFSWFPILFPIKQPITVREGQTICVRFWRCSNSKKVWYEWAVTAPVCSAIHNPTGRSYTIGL
T1 sequence (Q9BQA1 whole entry, further chain): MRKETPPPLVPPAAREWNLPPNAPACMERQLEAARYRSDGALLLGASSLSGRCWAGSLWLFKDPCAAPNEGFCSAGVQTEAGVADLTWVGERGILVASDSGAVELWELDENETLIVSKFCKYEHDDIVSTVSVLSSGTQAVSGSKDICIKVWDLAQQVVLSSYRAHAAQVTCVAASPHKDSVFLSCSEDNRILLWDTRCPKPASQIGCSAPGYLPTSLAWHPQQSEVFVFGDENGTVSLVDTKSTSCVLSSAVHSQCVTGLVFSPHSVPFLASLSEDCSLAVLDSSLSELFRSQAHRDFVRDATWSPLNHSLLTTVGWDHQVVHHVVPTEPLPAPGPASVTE
PRMT5/MEP50 complex (Homo sapiens, UniProt O14744+Q9BQA1), sequence (O14744 whole entry): as the sequence (O14744 whole entry) above
PRMT5/MEP50 complex (Homo sapiens, UniProt O14744+Q9BQA1), sequence (Q9BQA1 whole entry): as the sequence (Q9BQA1 whole entry, further chain) above

Broadly, the Ki is a dissociation constant, usually derived from enzyme kinetics or from competition with a known ligand. Consider Ac-SRVVPGQFDDAD-NH2, for which the Ki on PRMT5/MEP50 complex [1] was 1800 nM.

As a reminder, the half-life is the time in which the quantity being followed falls by half. The IC50 is the concentration needed to halve the response being measured. Ac-VPGQFDDAD-NH2: the half-life in series [2] was 264 min. Further, the concentration for half-maximal inhibition (IC50) was found to be 2490 nM at PRMT5/MEP50 complex [3] and 5.3 µM on PRMT5/MEP50 complex [4]. At PRMT5/MEP50 complex [1], the Ki is 862 nM.

Consider `CC(=O)N[C@H](C(=O)N1CCC[C@H]1C(=O)N[C@H]1CCCCC[C@@H](C(=O)N[C@@H](CC(=O)O)C(=O)N[C@@H](C)C(=O)N[C@@H](CC(C(=O)O)C(=O)O)C(N)=O)NC(=O)[C@H](Cc2ccc([N+](=O)[O-])cc2)NC(=O)[C@H](CCC(N)=O)NC1=O)C(C)C`, for which the inhibition entry in the series with Flp-In-T-REx-293 [5] and with Flp-In-T-REx-293 [7] was “Active” in each case. In series [6], this molecule returned an IC50 of 654 nM.

A word on the Kd: it is the free concentration of one partner at which half of the binding sites on the other are occupied at equilibrium, for simple one-to-one binding. `CC(=O)N[C@H](C(=O)N1CCC[C@H]1C(=O)N[C@H]1CC/C=C/C[C@H](C(=O)N[C@@H](CC(=O)O)C(=O)N[C@@H](C)C(=O)N[C@@H](CC(=O)O)C(=O)N[C@@H](CCCCNC(=S)Nc2ccc3c(c2)C(=O)OC32c3ccc(O)cc3Oc3cc(O)ccc32)C(N)=O)NC(=O)[C@H](Cc2ccccc2)NC(=O)[C@H](CCC(N)=O)NC1=O)C(C)C` (Ac-VP[Hag]QF[dAllylGly]DADK(FITC)-NH2; staple (E) 3-6): at PRMT5/MEP50 complex [8], the Kd was more than 2000 nM.

Take `CC(C)[C@H](NC(=O)[C@H](CCCNC(=N)N)NC(=O)[C@H](CO)NC(=O)COCCOCCNC(=S)Nc1ccc2c(c1)C(=O)OC21c2ccc(O)cc2Oc2cc(O)ccc21)C(=O)N[C@H](C(=O)N1CCC[C@H]1C(=O)N[C@H]1C/C=C/C[C@H](C(=O)N[C@@H](CC(=O)O)C(=O)N[C@@H](C)C(=O)N[C@@H](CC(=O)O)C(N)=O)NC(=O)[C@H](Cc2ccccc2)NC(=O)[C@H](CCC(N)=O)NC1=O)C(C)C` (stereo in doubt; form 2): the Kd at PRMT5/MEP50 complex [8] is more than 2000 nM.

For the molecule `CC(C)[C@H](NC(=O)[C@H](CCCNC(=N)N)NC(=O)[C@H](CO)NC(=O)COCCOCCNC(=S)Nc1ccc2c(c1)C(=O)OC21c2ccc(O)cc2Oc2cc(O)ccc21)C(=O)N[C@H](C(=O)N1CCC[C@H]1C(=O)N[C@H]1CNC(=O)CC[C@H](C(=O)N[C@@H](CC(=O)O)C(=O)N[C@@H](C)C(=O)N[C@@H](CC(=O)O)C(N)=O)NC(=O)[C@H](Cc2ccccc2)NC(=O)[C@H](CCC(N)=O)NC1=O)C(C)C`, the dissociation constant Kd at PRMT5/MEP50 complex [8] is more than 2000 nM.

With `CC(C)[C@H](NC(=O)[C@H](CCCNC(=N)N)NC(=O)[C@H](CO)NC(=O)COCCOCCNC(=S)Nc1ccc2c(c1)C(=O)OC21c2ccc(O)cc2Oc2cc(O)ccc21)C(=O)N[C@H](C(=O)N1CCC[C@H]1C(=O)N[C@H]1C/C=C/C[C@H](C(=O)N[C@@H](CC(=O)O)C(=O)N[C@@H](C)C(=O)N[C@@H](CC(=O)O)C(N)=O)NC(=O)[C@H](Cc2ccccc2)NC(=O)[C@H](CCC(N)=O)NC1=O)C(C)C` (stereo in doubt; form 1), the Kd at PRMT5/MEP50 complex [8] was more than 2000 nM.

Turning to `CC(=O)N[C@H](C(=O)N1CCC[C@@H]1C(=O)N[C@H]1CCCCC[C@@H](C(=O)N[C@@H](CC(=O)O)C(=O)N[C@@H](C)C(=O)N[C@@H](CC(C(=O)O)C(=O)O)C(=O)N[C@@H](CCCCNC(=S)Nc2ccc3c(c2)C(=O)OC32c3ccc(O)cc3Oc3cc(O)ccc32)C(N)=O)NC(=O)[C@H](Cc2ccc([N+](=O)[O-])cc2)NC(=O)[C@H](CCC(N)=O)NC1=O)C(C)C`, the Kd on PRMT5/MEP50 complex [8] amounted to 89 nM.

The values above are taken from ChEMBL document CHEMBL5214998, “Development of Macrocyclic PRMT5-Adaptor Protein Interaction Inhibitors” (J Med Chem, 2022).
